ChEMBL document CHEMBL3351274, “Sensitization of tumor necrosis factor-related apoptosis-inducing ligand (TRAIL)-resistant primary prostate cancer cells by isoegomaketone from Perilla frutescens” (J Nat Prod, 2014)

Columns and labels:
[1] = Induction of apoptosis in human RC-58T/h/SA#4 cells assessed as AIF level in cytosol at 20 uM after 24 hrs by immunoblotting analysis relative to untreated control; type: functional
Outline: (§1)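 Cells grown in DMEM/10% FBS at 37 °C, 5% CO2, then treated 24 h with compound (20 μM) with or without TRAIL (100 ng/mL). Whole lysates were used for Bax and Bcl-2. Cytosolic and mitochondrial fractions were prepared with a mitochondria isolation kit for AIF and cytochrome c. Blotting used 10 μg protein/lane, 12% SDS-PAGE, nitrocellulose, overnight primary antibody at 4 °C and ECL detection.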

Homo sapiens [2] = organism: Homo sapiens; test: Induction of apoptosis in human RC-58T/h/SA#4 cells assessed as AIF level in mitochondria at 20 uM after 24 hrs by immunoblotting analysis relative to untreated control; type: functional, cell-based; outline: as §1
Homo sapiens [3] = organism: Homo sapiens; test: Sensitization of TRAIL-induced apoptosis in human RC-58T/h/SA#4 cells assessed as cytochrome C level in mitochondria at 20 uM after 24 hrs by immunoblotting analysis relative to untreated control; type: functional, cell-based
Outline: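 Cells given 20 μM compound and/or 100 ng/mL TRAIL for 24 h. Mitochondrial and cytosolic fractions prepared with a mitochondria isolation kit. Fractions resolved by 12% SDS-PAGE at 10 μg/lane and immunoblotted with anti-cytochrome c or anti-AIF overnight at 4 °C, then HRP secondary and ECL detection.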

[4] = Induction of apoptosis in human RC-58T/h/SA#4 cells assessed as DR4 expression at 2.5 uM after 24 hrs by immunoblotting analysis relative to untreated control; type: functional
[5] = Induction of apoptosis in human RC-58T/h/SA#4 cells assessed as DR4 expression at 5 uM after 24 hrs by immunoblotting analysis relative to untreated control; type: functional
[6] = Induction of apoptosis in human RC-58T/h/SA#4 cells assessed as DR4 expression at 40 uM after 24 hrs by immunoblotting analysis relative to untreated control; type: functional
[7] = Induction of apoptosis in human RC-58T/h/SA#4 cells assessed as DR5 expression at 2.5 uM after 24 hrs by immunoblotting analysis relative to untreated control; type: functional
[8] = Induction of apoptosis in human RC-58T/h/SA#4 cells assessed as DR5 expression at 20 uM after 12 hrs by immunoblotting analysis relative to untreated control; type: functional
[9] = Sensitization of TRAIL-induced apoptosis in human RC-58T/h/SA#4 cells assessed as procaspase-9 activation at 20 uM after 24 hrs by immunoblotting analysis in presence of Dr5 Fc chimera relative to untreated control; type: functional
Outline: (§2)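 Cells pretreated 2 h with 100 ng/mL DR5 Fc chimera, then given 20 μM compound and/or 100 ng/mL TRAIL for 24 h. Total lysates immunoblotted (12% SDS-PAGE, nitrocellulose) for caspase-3, -8, -9 and PARP cleavage, with HRP secondary and ECL detection.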

[10] = Sensitization of TRAIL-induced apoptosis in human RC-58T/h/SA#4 cells assessed as procaspase-3 activation at 20 uM after 24 hrs by immunoblotting analysis in presence of Dr5 Fc chimera relative to untreated control; type: functional; outline: as §2
[11] = Sensitization of TRAIL-induced apoptosis in human RC-58T/h/SA#4 cells assessed as PARP cleavage at 20 uM after 24 hrs by immunoblotting analysis in presence of Dr5 Fc chimera relative to untreated control; type: functional; outline: as §2
Homo sapiens [12] = organism: Homo sapiens; test: Induction of apoptosis in human RC-58T/h/SA#4 cells assessed as p53 expression after 3 to 24 hrs by immunoblotting analysis relative to untreated control; type: functional, cell-based
Outline: (§3)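 RC-58T/h/SA#4 cells seeded at 5 × 10^4 cells/mL and cultured 24 h, then given compound across a concentration series or at fixed dose over a time course. Lysates were quantified by BCA. 10 μg protein/lane run on 12% SDS-PAGE and transferred to nitrocellulose. Blots probed for p53, CHOP and β-actin with HRP secondary and ECL.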

[13] = Induction of apoptosis in human RC-58T/h/SA#4 cells assessed as p53 expression at 2.5 uM after 24 hrs by immunoblotting analysis relative to untreated control; type: functional; outline: as §3
[14] = Induction of apoptosis in human RC-58T/h/SA#4 cells assessed as p53 expression at 5 uM after 24 hrs by immunoblotting analysis relative to untreated control; type: functional
Outline: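 RC-58T/h/SA#4 cells (DMEM, 10% FBS, 37 °C, 5% CO2) exposed to the compound over a concentration range or time course. Lysates run on 12% SDS-PAGE at 10 μg protein/lane, transferred to nitrocellulose and blocked with BSA. Blots probed overnight at 4 °C with anti-p53, then HRP secondary antibody, ECL detection; β-actin as loading control.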

[15] = Induction of apoptosis in human RC-58T/h/SA#4 cells assessed as CHOP expression at 2.5 uM after 24 hrs by immunoblotting analysis relative to untreated control; type: functional; outline: as §3
[16] = Induction of apoptosis in human RC-58T/h/SA#4 cells assessed as CHOP expression at 10 uM after 24 hrs by immunoblotting analysis relative to untreated control; type: functional; outline: as §3
[17] = Induction of apoptosis in human RC-58T/h/SA#4 cells assessed as CHOP expression at 20 uM after 18 hrs by immunoblotting analysis relative to untreated control; type: functional; outline: as §3
[18] = Induction of ROS generation in human RC-58T/h/SA#4 cells at 10 uM after 30 mins by flow cytometry (reference value: 1.9%); type: functional
[19] = Induction of ROS generation in human RC-58T/h/SA#4 cells at 40 uM after 30 mins by flow cytometry (reference value: 1.9%); type: functional
[20] = Sensitization of TRAIL-induced cytotoxicity against human RWPE1 cells assessed as cell viability at 20 uM after 24 hrs by SRB assay; type: cell-based; conditions: rwpe-1, 24 h
Outline: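 Cells seeded at 5 × 10^4 cells/mL, grown in DMEM with 10% FBS, and given the compound with or without 100 ng/mL TRAIL for 24 h at 37 °C, 5% CO2. RWPE-1 tested at 20 μM. Cells fixed in 12% TCA for 1 h at 4 °C, stained 1 h with 0.4% SRB, washed in 1% acetic acid, dye dissolved in 10 mM Tris and absorbance read. Three experiments, means ± SD.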

[21] = Induction of apoptosis in human RC-58T/h/SA#4 cells assessed as accumulation at Sub-G1 phase at 20 uM after 24 hrs by annexin-V/propidium iodide staining-based flow cytometry (reference value: 4.8%); type: functional
[22] = Sensitization of TRAIL-induced apoptosis in human RC-58T/h/SA#4 cells assessed as procaspase-8 activation at 20 uM after 24 hrs by immunoblotting analysis relative to untreated control; type: functional
Outline: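 Cells seeded at 5 × 10^4 cells/mL and cultured 24 h, then given 20 μM compound and/or 100 ng/mL TRAIL for 24 h. Whole-cell lysate made in Tris/NaCl/EDTA/NaF/pyrophosphate/PMSF/aprotinin buffer, 30 min on ice, protein measured by BCA. 12% SDS-PAGE at 10 μg/lane, nitrocellulose blot, primary antibodies (caspase-3, -8, -9, Bax, Bcl-2, PARP) overnight at 4 °C, HRP secondary, ECL.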

`CC(C)/C=C/C(=O)c1ccoc1` showed a Ratio [1] of 1.1, a Ratio (Homo sapiens [2]) of 1.2 and a Ratio (Homo sapiens [3]) of 0.5. The Ratio [4] was 1.1, the Ratio [5] was 1.1 and the Ratio [6] was 1.1. The Ratio [7] was 1, the Ratio [8] was 1.3 and the Ratio [9] was 1.1. The Ratio [10] was 0.9, the Ratio [11] was 1 and the Activity (Homo sapiens [12]) was “Dose-dependent effect”. For the same molecule, the Ratio [13] was 1.2, the Ratio [14] was 1.2 and the Ratio [15] was 1.3. For the same molecule, the Ratio [16] was 1.4, the Ratio [17] was 2 and the Activity [18] was 2%. For the same molecule, the Activity [19] was 2.5%, the Activity [20] was “Toxic” and the Activity [21] was 10.1%. The Ratio [22] was 0.3.
